{"source": "paper PMC3863768", "about": "(Journal of medicinal chemistry, 2012)", "key": {"[1]": {"biological_target": "T1, PfNMT (Plasmodium falciparum, UniProt Q9U419)", "T1 sequence (Q9U419 1-410)": "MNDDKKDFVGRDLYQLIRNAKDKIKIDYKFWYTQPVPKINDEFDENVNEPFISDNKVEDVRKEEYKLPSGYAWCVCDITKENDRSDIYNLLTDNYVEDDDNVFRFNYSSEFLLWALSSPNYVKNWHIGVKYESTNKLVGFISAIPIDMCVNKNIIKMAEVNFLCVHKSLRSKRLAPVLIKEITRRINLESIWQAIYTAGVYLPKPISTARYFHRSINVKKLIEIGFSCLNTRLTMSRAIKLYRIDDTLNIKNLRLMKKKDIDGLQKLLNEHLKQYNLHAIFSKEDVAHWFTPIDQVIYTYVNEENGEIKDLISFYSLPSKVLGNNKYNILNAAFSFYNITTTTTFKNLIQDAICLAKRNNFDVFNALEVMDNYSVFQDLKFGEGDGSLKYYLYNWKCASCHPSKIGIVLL", "experiment": "NMT enzyme inhibition assay", "type": "biochemical, P. falciparum", "conditions": "for lower inhibition vs. 4: shorter or longer spacers than the methylene ester; for lower inhibition vs. 4 / activity drop vs. 4: compared with compound 4", "how_it_was_run": "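Stopped with streptavidin PVT beads in pH 4 stop solution; scintillation counted. No-inhibitor wells set 100%, no-enzyme wells 0%. Test compound 500 μM to 2 nM, in duplicate. IC50 by nonlinear regression, averaged from two independent curves.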"}, "[2]": {"biological_target": "T2, HsNMT1 (Homo sapiens, UniProt P30419)", "T2 sequence (P30419 109-496 limits assumed)": "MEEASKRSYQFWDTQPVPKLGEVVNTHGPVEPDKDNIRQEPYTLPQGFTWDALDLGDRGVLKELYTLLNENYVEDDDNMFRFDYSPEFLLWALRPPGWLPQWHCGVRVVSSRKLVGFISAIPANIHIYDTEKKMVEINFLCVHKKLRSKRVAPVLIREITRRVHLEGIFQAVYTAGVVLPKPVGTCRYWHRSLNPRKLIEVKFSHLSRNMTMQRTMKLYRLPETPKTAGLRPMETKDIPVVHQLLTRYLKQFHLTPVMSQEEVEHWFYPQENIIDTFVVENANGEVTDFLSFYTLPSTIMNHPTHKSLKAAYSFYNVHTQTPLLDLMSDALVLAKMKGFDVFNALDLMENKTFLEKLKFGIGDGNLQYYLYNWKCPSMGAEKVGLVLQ", "experiment": "NMT enzyme inhibition assay", "type": "biochemical"}, "[3]": {"test_system": "P. falciparum, 3D7 line", "experiment": "P. falciparum inhibition assay", "type": "cell-based", "conditions": "synchronized P. falciparum trophozoites (3D7 line)", "how_it_was_run": "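Synchronous late-trophozoite cultures (1% parasitemia, 2% hematocrit) with test compound in 0.5% DMSO, 48 h at 37 °C. Aliquots stained with hydroethidine (1:200 dilution of 10 mg/mL stock in PBS), 20 min at 37 °C; 50,000 cells counted by flow cytometry. Untreated parasites and uninfected RBCs are the controls; % inhibition computed.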"}, "[4]": {"biological_target": "T3, HsNMT1 Y296A (Homo sapiens, UniProt P30419, Y296A)", "T3 sequence (P30419 109-496 Y296A limits assumed)": "T2 sequence (P30419 109-496 limits assumed) with Y188A", "experiment": "NMT enzyme inhibition assay", "type": "biochemical", "conditions": "HsNMT1 Y296A vs wild type"}}, "note": "Substitutions are numbered along the chain they refer to.", "data": [{"smiles": "CCOC(=O)c1oc2cccc(OCCCNCc3cccnc3)c2c1C", "note": "[Compound 1, reference compound]", "values": [{"measurement": "PfNMT inhibition (in words)", "setting": "[1]", "result": "moderate inhibition"}, {"measurement": "selectivity over human NMT1 (in words)", "setting": "[2]", "result": "promising selectivity"}]}, {"smiles": "CCOC(=O)c1oc2cccc(OC3CCNCC3)c2c1C", "note": "[Compound 2, Ethyl 3-methyl-4-(piperidin-4-yloxy) benzofuran-2-carboxylate]", "values": [{"measurement": "activity improvement over 1", "setting": "[1]; PfNMT inhibition, compared with compound 1", "result": 3, "unit": "fold"}, {"measurement": "selectivity over human NMT1 (in words)", "setting": "[2]", "result": "good human selectivity"}]}, {"smiles": "Cc1c(C(=O)Oc2ccccc2)oc2cccc(OC3CCNCC3)c12", "note": "[Compound 3, Phenyl 3-methyl-4-(piperidin-4-yloxy)-1-benzofuran-2-carboxylate]", "values": [{"measurement": "lower inhibition vs. 4", "setting": "[1]", "result": "10- to 100 fold"}]}, {"smiles": "Cc1c(C(=O)OCc2ccccc2)oc2cccc(OC3CCNCC3)c12", "note": "[Compound 4]", "values": [{"measurement": "anti-plasmodial effect in vitro (in words)", "setting": "[3]", "result": "highest anti-parasitic activity"}]}, {"smiles": "Cc1c(C(=O)OCCc2ccccc2)oc2cccc(OC3CCNCC3)c12", "note": "[Compound 7]", "values": [{"measurement": "lower inhibition vs. 4", "setting": "[1]", "result": "10- to 100 fold"}]}, {"smiles": "Cc1c(C(=O)OCCCc2ccccc2)oc2cccc(OC3CCNCC3)c12", "note": "[Compound 8]", "values": [{"measurement": "lower inhibition vs. 4", "setting": "[1]", "result": "10- to 100 fold"}]}, {"smiles": "Cc1c(C(=O)NC(C)C)oc2cccc(OC3CCNCC3)c12", "note": "[Compound 9, N-isopropyl-3-methyl-4-(piperidin-4-yloxy)benzofuran-2-carboxamide]", "values": [{"measurement": "IC50", "setting": "[1]", "result": "> 200", "unit": "µM"}]}, {"smiles": "Cc1c(C(=O)NC2CCCCC2)oc2cccc(OC3CCNCC3)c12", "note": "[Compound 10]", "values": [{"measurement": "IC50", "setting": "[1]", "result": "> 100", "unit": "µM"}]}, {"smiles": "Cc1c(CCc2ccccc2)oc2cccc(OC3CCNCC3)c12", "note": "[Compound 18, 4-{[3-Methyl-2-(2-phenylethyl)-1-benzofuran-4-yl]oxy}piperidine]", "values": [{"measurement": "PfNMT inhibition (in words)", "setting": "[1]", "result": "does not confer inhibitory activity"}]}, {"smiles": "Cc1c(COCc2ccccc2)oc2cccc(OC3CCNCC3)c12", "note": "[Compound 21, 4-({2-[(Benzyloxy)methyl]-3-methyl-1-benzofuran-4-yl}oxy)-piperidine]", "values": [{"measurement": "activity drop vs. 4", "setting": "[1]; PfNMT inhibition", "result": 40, "unit": "fold"}]}, {"smiles": "Cc1c(C(=O)CCc2ccccc2)oc2cccc(OC3CCNCC3)c12", "note": "[Compound 22]", "values": [{"measurement": "activity drop vs. 4", "setting": "[1]; PfNMT inhibition", "result": 40, "unit": "fold"}]}, {"smiles": "Cc1c(C(=O)/C=C/c2ccccc2)oc2cccc(OC3CCNCC3)c12", "note": "[Compound 23, (2E)-1-[3-Methyl-4-(piperidin-4-yloxy)-1-benzofuran-2-yl]-3-phenylprop-2-en-1-one]", "values": [{"measurement": "improvement in affinity vs. 22", "setting": "[1]; PfNMT inhibition, compared with compound 22", "result": 3, "unit": "fold"}]}, {"smiles": "O=S(=O)(Cc1ccccc1)c1cc2c(OC3CCNCC3)cccc2o1", "note": "[Compound 24, 4-{[2-(Phenylmethane)sulfonyl-1-benzofuran-4-yl]oxy}piperidine]", "values": [{"measurement": "PfNMT inhibition (in words)", "setting": "[1]", "result": "dramatic loss of activity"}]}, {"smiles": "Cc1c(-c2nc(Cc3ccccc3)no2)oc2cccc(OC3CCNCC3)c12", "note": "[Compound 25]", "values": [{"measurement": "PfNMT inhibition (in words)", "setting": "[1]", "result": "promising potency"}]}, {"smiles": "COc1cccc(COC(=O)c2oc3cccc(OC4CCNCC4)c3c2C)c1", "note": "[Compound 26]", "values": [{"measurement": "PfNMT inhibition (in words)", "setting": "[1]", "result": "comparable potency to the parent compound 4"}, {"measurement": "HsNMT1 inhibition (in words)", "setting": "[2]", "result": "weak inhibition"}, {"measurement": "increase in affinity on mutation of the human NMT", "setting": "[4]", "result": "four- to five-fold"}]}]}
